Results: ChEMBL document CHEMBL3616436, “Synthesis, cytotoxicity and antimicrobial activity of thiourea derivatives incorporating 3-(trifluoromethyl)phenyl moiety” (Eur J Med Chem, 2015)
pEC50: −log10 of the molar value. In brackets after ≈: the same amount, converted by molar mass. Activity calls are given as the source filed them. The calls are words filed in the database; no cut-off is given here.

Key:
[1] = Cytotoxicity against human MT4 cells; type: cell-based
[2] = test system: Vaccinia virus; test: Antiviral activity against Human Vaccinia virus ATCC VR-1549 infected in African green monkey Vero 76 cells assessed as reduction of virus-plaque formation after 3 days by crystal violet staining; type: functional, organism-based; conditions: Orthopoxvirus vaccinia, ATCC VR-1549, Vero, 72 h
[3] = test system: Bacillus subtilis; test: Antimicrobial activity against Bacillus subtilis ATCC 6633 at 400 ug after 18 hrs by disc-diffusion method; type: functional; conditions: ATCC 6633, 18 h, read-out: IZ
Summary of the method: (§1)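 Disc diffusion on Mueller-Hinton II agar per CLSI; 9 mm paper discs loaded with 400 µg compound from DMSO solution, dried, placed on agar; growth inhibition zone diameter read after 18 h at 35°C.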

[4] = test system: Enterococcus hirae; test: Antimicrobial activity against Enterococcus hirae ATCC 10541 at 400 ug after 18 hrs by disc-diffusion method; type: functional; summary of the method: as §1
[5] = test system: Yellow fever virus; test: Antiviral activity against Yellow fever virus 17D infected in BHK cells assessed as protection against virus-induced cytopathogenicity after 3 to 4 days by MTT assay; type: functional, cell-based
[6] = test system: Human immunodeficiency virus 1; test: Antiviral activity against HIV1 3B infected in human MT4 cells assessed as protection against virus-induced cytopathogenicity by MTT assay; type: functional, organism-based; conditions: Human immunodeficiency virus 1, 3B
[7] = test system: Staphylococcus aureus; test: Antimicrobial activity against Staphylococcus aureus NCTC 4163 at 400 ug after 18 hrs by disc-diffusion method; type: functional; conditions: NCTC 4163, 18 h, read-out: IZ; summary of the method: as §1
[8] = test system: Staphylococcus epidermidis; test: Antimicrobial activity against Staphylococcus epidermidis ATCC 12228 at 400 ug after 18 hrs by disc-diffusion method; type: functional; conditions: ATCC 12228, 18 h, read-out: IZ; summary of the method: as §1
[9] = test system: Staphylococcus aureus; test: Antimicrobial activity against Staphylococcus aureus ATCC 25923 at 400 ug after 18 hrs by disc-diffusion method; type: functional; conditions: ATCC 25923, 18 h, read-out: IZ; summary of the method: as §1
[10] = test system: Staphylococcus aureus; test: Antimicrobial activity against Staphylococcus aureus ATCC 6538 at 400 ug after 18 hrs by disc-diffusion method; type: functional; conditions: ATCC 6538, 18 h, read-out: IZ; summary of the method: as §1
[11] = test system: Mycobacterium tuberculosis; test: Antimycobacterial activity against Mycobacterium tuberculosis H37Rv ATCC 25618; type: functional
Summary of the method: (§2)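 Classical test-tube successive-dilution method in Youmans' modification of Proskauer and Beck liquid medium with 10% bovine serum. Inoculum came from 14-day cultures. DMSO stock was 10 mg/mL, diluted geometrically in medium. Tubes were incubated at 37 °C. Concentrations tested were 3.1, 6.2, 12.5, 25, 50 and 100 µg/ml. MIC is the minimum concentration inhibiting growth relative to compound-free tubes.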

[12] = test system: Micrococcus luteus; test: Antimicrobial activity against Micrococcus luteus ATCC 9341 at 400 ug after 18 hrs by disc-diffusion method; type: functional; conditions: ATCC 9341, 18 h, read-out: IZ; summary of the method: as §1
[13] = test system: Staphylococcus epidermidis; test: Antimicrobial activity against Staphylococcus epidermidis ATCC 35984 at 400 ug after 18 hrs by disc-diffusion method; type: functional; conditions: ATCC 35984, 18 h, read-out: IZ; summary of the method: as §1
[14] = test system: Staphylococcus aureus; test: Antimicrobial activity against Staphylococcus aureus ATCC 29213 at 400 ug after 18 hrs by disc-diffusion method; type: functional; conditions: ATCC 29213, 18 h, read-out: IZ; summary of the method: as §1
[15] = test system: Mammalian orthoreovirus 1; test: Antiviral activity against Reovirus type-1 ATCC VR-214 infected in BHK cells assessed as protection against virus-induced cytopathogenicity after 3 to 4 days by MTT assay; type: functional, cell-based; conditions: Mammalian orthoreovirus 1, ATCC VR-214, BHK
Summary of the method: (§3)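 Cells seeded in 96-well plates (BHK 5x10^4, MDBK 3x10^4 cells/well), grown overnight to confluence, infected at m.o.i. 0.01 (BHK for Reo-1, MDBK for BVDV); serial compound dilutions in maintenance medium with 0.5% inactivated FBS added after 1 h; viability by MTT after 3–4 days at 37°C; EC50 for 50% protection by linear regression.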

[16] = test system: Enterococcus faecalis; test: Antimicrobial activity against Enterococcus faecalis ATCC 29212 at 400 ug after 18 hrs by disc-diffusion method; type: functional; conditions: for zone of inhibition at 400 µg/disc: ATCC 29212, 18 h, read-out: IZ; summary of the method: as §1
[17] = test system: Poliovirus 1; test: Antiviral activity against Poliovirus type 1 ATCC VR-1562 infected in African green monkey Vero 76 cells assessed as reduction of virus-plaque formation after 2 days by crystal violet staining; type: functional, organism-based; conditions: Enterovirus C, ATCC VR-1562, Vero, 48 h
[18] = Antiviral activity against Bovine viral diarrhea virus 1-NADL ATCC VR-534 infected in MDBK cells assessed as protection against virus-induced cytopathogenicity after 3 to 4 days by MTT assay; type: functional, cell-based; conditions: Bovine viral diarrhea virus isolates and strains, ATCC VR-534, MDBK; summary of the method: as §3
[19] = test system: Staphylococcus epidermidis; test: Antimicrobial activity against Staphylococcus epidermidis ATCC 35984 after 18 hrs by twofold serial microdilution method; type: functional; conditions: ATCC 35984, 18 h
[20] = test system: Staphylococcus aureus; test: Antimicrobial activity against Staphylococcus aureus ATCC 29213 after 18 hrs by twofold serial microdilution method; type: functional; conditions: ATCC 29213, 18 h
[21] = Cytotoxicity against African green monkey Vero 76 cells assessed as cell viability after 48 to 96 hrs by crystal violet staining; type: cell-based; conditions: chlorocebus sabaeus
[22] = test system: Proteus vulgaris; test: Antimicrobial activity against Proteus vulgaris NCTC 4635 at 400 ug after 18 hrs by disc-diffusion method; type: functional; summary of the method: as §1
[23] = test system: Vesicular stomatitis virus; test: Antiviral activity against Vesicular stomatitis virus ATCC VR 1540 infected in African green monkey Vero 76 cells assessed as reduction of virus-plaque formation after 2 days by crystal violet staining; type: functional, organism-based; conditions: ATCC VR 1540, Vero, 48 h
[24] = test system: Staphylococcus epidermidis; test: Antimicrobial activity against Staphylococcus epidermidis ATCC 12228 after 18 hrs by twofold serial microdilution method; type: functional; conditions: ATCC 12228, 18 h
[25] = Cytotoxicity against bovine MDBK cells assessed as cell viability after 48 to 96 hrs by MTT assay; type: cell-based, Bos taurus; conditions: cattle
[26] = test system: Bacillus cereus; test: Antimicrobial activity against Bacillus cereus ATCC 11778 at 400 ug after 18 hrs by disc-diffusion method; type: functional; conditions: ATCC 11778, 18 h, read-out: IZ; summary of the method: as §1
[27] = test system: Human alphaherpesvirus 1; test: Antiviral activity against Human herpesvirus 1 KOS ATCC VR-1493 infected in African green monkey Vero 76 cells assessed as reduction of virus-plaque formation after 3 days by crystal violet staining; type: functional, organism-based; conditions: Human alphaherpesvirus 1, KOS ATCC VR1493, Vero, 72 h
Summary of the method: (§4)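 Plaque reduction: Vero-76 at 2x10^5 cells/well grown to confluent monolayers, infected 2 h at 50–100 PFU/well; after removing unadsorbed virus, overlay of D-MEM, 1% inactivated FBS, 0.75% methylcellulose with or without serial compound dilutions; 3 days at 37°C, fixed and stained with crystal violet in 50% ethanol, plaques counted; EC50 by linear regression.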

[28] = test system: Micrococcus luteus; test: Antimicrobial activity against Micrococcus luteus ATCC 10240 at 400 ug after 18 hrs by disc-diffusion method; type: functional; conditions: ATCC 10240, 18 h, read-out: IZ; summary of the method: as §1
[29] = test system: Staphylococcus aureus; test: Antimicrobial activity against Staphylococcus aureus ATCC 6538 after 18 hrs by twofold serial microdilution method; type: functional; conditions: ATCC 6538, 18 h
[30] = test system: Coxsackievirus B5; test: Antiviral activity against Human coxsackievirus B5 ATCC VR-29 infected in African green monkey Vero 76 cells assessed as reduction of virus-plaque formation after 3 days by crystal violet staining; type: functional, organism-based; conditions: Enterovirus B, ATCC VR-29, Vero, 72 h; summary of the method: as §4
[31] = test system: Staphylococcus aureus; test: Antimicrobial activity against Staphylococcus aureus NCTC 4163 after 18 hrs by twofold serial microdilution method; type: functional; conditions: NCTC 4163, 18 h
[32] = Cytotoxicity against BHK cells assessed as cell viability after 48 to 96 hrs by MTT assay; type: cell-based, Mesocricetus auratus; conditions: hamster
[33] = test system: Mycobacterium tuberculosis; test: Antimycobacterial activity against drug-sensitive Mycobacterium tuberculosis Spec. 192; type: functional; summary of the method: as §2
[34] = test system: Staphylococcus aureus; test: Antimicrobial activity against Staphylococcus aureus ATCC 25923 after 18 hrs by twofold serial microdilution method; type: functional; conditions: ATCC 25923, 18 h

Row | SMILES | CC50 [1] [µM] | pEC50 [2] | zone of inhibition at 400 µg/disc [3] [mm] | pEC50 [5] | pEC50 [6] | zone of inhibition at 400 µg/disc [7] [mm] | zone of inhibition at 400 µg/disc [8] [mm] | zone of inhibition at 400 µg/disc [9] [mm] | zone of inhibition at 400 µg/disc [10] [mm] | MIC [11] [µg/mL] | zone of inhibition at 400 µg/disc [12] [mm] | zone of inhibition at 400 µg/disc [13] [mm] | zone of inhibition at 400 µg/disc [14] [mm] | pEC50 [15] | pEC50 [17] | pEC50 [18] | MIC [19] [µg/mL] | MIC [20] [µg/mL] | CC50 [21] [µM] | pEC50 [23] | also measured
1 | Fc1ccccc1NC(=S)Nc1cccc(C(F)(F)F)c1 | 47 | < 4.19 | 20 | < 4.27 | < 4.33 | 18 | 20 | 19 | 21 | 100 (≈ 318 µM) | 21 | 20 | 19 | < 4.27 | < 4.19 | < 4.00 | 32 (≈ 102 µM) | 16 (≈ 50.9 µM) | 64 | < 4.19 | inhibition zone (IZ) [4]: inactive; zone of inhibition at 400 µg/disc [16]: 13 mm; zone of inhibition at 400 µg/disc ([22]; NCTC 4635, 18 h, read-out: IZ): 11 mm; MIC [24]: 16 µg/mL (≈ 50.9 µM); CC50 [25]: > 100 µM; zone of inhibition at 400 µg/disc [26]: 18 mm; pEC50 [27]: < 4.19; zone of inhibition at 400 µg/disc [28]: 23 mm; MIC [29]: 16 µg/mL (≈ 50.9 µM); pEC50 [30]: < 4.19; MIC [31]: 16 µg/mL (≈ 50.9 µM); CC50 [32]: 54 µM; MIC [33]: 100 µg/mL (≈ 318 µM); MIC [34]: 16 µg/mL (≈ 50.9 µM)
2 | COC(=O)c1ccccc1NC(=S)Nc1cccc(C(F)(F)F)c1 | > 100 | < 4.00 | 20 | < 4.00 | < 4.00 | 25 | 26 | 24 | 25 | > 100 | 25 | 24 | 23 | < 4.00 | < 4.00 | < 4.00 | 64 (≈ 181 µM) | 32 (≈ 90.3 µM) | > 100 | < 4.00 | zone of inhibition at 400 µg/disc ([4]; ATCC 10541, 18 h, read-out: IZ): 11 mm; zone of inhibition at 400 µg/disc [16]: 14 mm; inhibition zone (IZ) [22]: inactive; MIC [24]: 64 µg/mL (≈ 181 µM); CC50 [25]: > 100 µM; zone of inhibition at 400 µg/disc [26]: 19 mm; pEC50 [27]: < 4.00; zone of inhibition at 400 µg/disc [28]: 24 mm; MIC [29]: 32 µg/mL (≈ 90.3 µM); pEC50 [30]: < 4.00; MIC [31]: 32 µg/mL (≈ 90.3 µM); CC50 [32]: > 100 µM; MIC [33]: > 100 µg/mL; MIC [34]: 32 µg/mL (≈ 90.3 µM)
3 | C=C(C)CNC(=S)Nc1cccc(C(F)(F)F)c1 | 43 | < 4.00 | 16 | < 4.00 | < 4.37 | 20 | 17 | 18 | 18 | > 100 | 20 | 13 | 17 | < 4.00 | < 4.00 | < 4.00 | 64 (≈ 233 µM) | 64 (≈ 233 µM) | > 100 | < 4.00 | inhibition zone (IZ) [4]: inactive; inhibition zone (IZ) [16]: inactive; inhibition zone (IZ) [22]: inactive; MIC [24]: 64 µg/mL (≈ 233 µM); CC50 [25]: > 100 µM; zone of inhibition at 400 µg/disc [26]: 16 mm; pEC50 [27]: < 4.00; zone of inhibition at 400 µg/disc [28]: 16 mm; MIC [29]: 64 µg/mL (≈ 233 µM); pEC50 [30]: < 4.00; MIC [31]: 64 µg/mL (≈ 233 µM); CC50 [32]: > 100 µM; MIC [33]: 100 µg/mL (≈ 365 µM); MIC [34]: 64 µg/mL (≈ 233 µM)
